An excerpt weighted towards active compounds, which were near 2.9% of everything screened.
INS-1E GSIS act = primary screen for activators of insulin secretion dependent on glucose, INS-1E cells, GLuc reporter luminescence; INS-1E GLuc reporter insulin secretion, 2-3 h; activation, % at 16.6 µM; hit rate 0.61% among 370,000;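 active = lowest replicate activation of at least 40%, so every replicate reaches that level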;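 also: 0% = median of neutral control wells and 100% = median of IBMX positive control wells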
PAX8 inh HTS = inhibitors of PAX8 transcriptional activity in RMG-I cells. RMG-I TPO-luciferase reporter, SteadyGlo, 24 h. inhibition, % at 12.6 µM. hit rate 1.2% among 360,000;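 active = mean replicate inhibition at least 60% with every replicate also reaching 60%; inconclusive = only one of the two criteria is met; inactive = mean below 60% and not all replicates reaching 60%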;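 also: luciferase light reporting Pax8 driven TPO promoter activity; plate controls were median of neutral control wells for no effect and mitoxantrone controls for full effect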
CDK5 inh = CDK5/p35 (human) kinase inhibition. Q00535+Q15078. Recombinant CDK5/p35, ADP-Glo luminescence, 60 min. inhibition, % at 10 µM. hit rate 0.01% among 330,000. AID 488839;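 active = highest replicate inhibition of at least 50% and at least 75% of replicates reaching 50%; inconclusive = only one of the two criteria met; inactive = both criteria failed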;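 also: plate controls were DMSO neutral control for no effect and GW8510 at 10 µM for full effect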
dFosB act = activators of mouse delta FosB homodimer. purified delta FosB, TAMRA-CDK5 oligo fluorescence polarization; percent of positive-control signal above neutral wells. activation, % at 25 µM. hit rate 0.99% among 340,000. P13346. AID 493131;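 active = mean activation above about 17%, with every replicate also reaching it, limit read from the data, passing the limit was not always enough; inconclusive = only one of the two conditions met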
Target sequence (P13346 whole entry, looked up): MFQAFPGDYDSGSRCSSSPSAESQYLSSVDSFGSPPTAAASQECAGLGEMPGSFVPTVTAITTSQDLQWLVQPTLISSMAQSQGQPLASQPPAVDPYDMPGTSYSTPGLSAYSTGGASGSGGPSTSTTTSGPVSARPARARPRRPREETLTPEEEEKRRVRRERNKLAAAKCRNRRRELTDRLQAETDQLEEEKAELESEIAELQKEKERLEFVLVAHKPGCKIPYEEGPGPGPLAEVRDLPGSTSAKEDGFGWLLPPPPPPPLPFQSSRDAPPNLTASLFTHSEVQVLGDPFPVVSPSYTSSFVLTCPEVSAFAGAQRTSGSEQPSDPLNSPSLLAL
Cneo AK release = Cryptococcus neoformans lysis via adenylate kinase release | C. neoformans lysis, adenylate kinase release luminescence, 4 h; normalised: neutral wells 0, clomiphene wells 100 | lysis activity, % at 15 µM | hit rate 0.2% among 360,000 | AID 651654;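 active = mean lysis activity across replicates of at least 80%, whatever share of replicates individually reach that level; inactive = mean lysis activity below 80%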
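Material: C. neoformans cells; Schedule: 4 h static compound exposure, 37 °C, read 1 h post-reagent; Measured by: adenylate kinase release luminescence; Read-out: signal increase indicating cell lysis; Controls: Clomiphene as positive lysis control.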
HIV Env fusion = blocks HIV Env-driven cell-cell fusion. hit rate 1.1% among 360,000. inhibition, % at 12.3 µM. AID 651610. HeLa-JRFL Env/CEM21 cell fusion, luciferase;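 active = mean replicate inhibition score of at least 50 and every replicate individually at or above 50; inconclusive = only one of the two criteria met; inactive = mean below 50 and not all replicates reaching 50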;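 also: 0% = plate neutral controls and 100% = maraviroc near 300 nM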
Numbers without * were called inactive; i = inactive; ? = inconclusive; . = no result shown; ! = not confirmed by another sample; [ ] = dose if it differs, or a comment.

SMILES	INS-1E GSIS act	PAX8 inh HTS	CDK5 inh	dFosB act	Cneo AK release	HIV Env fusion
COc1ccc(Nc2nc(N3CCCC3)c3ccccc3n2)cc1	.	.	-3.3	59.1*	.	.
O=C1C(=O)N(CCN2CCOCC2)C(c2cccc(Cl)c2)/C1=C(\O)c1ccc2c(c1)OCCO2 (stereo not given)	-8.1	-12.4	1.0	-3.8	-13.8	1.2
Fc1cccc(Cl)c1-c1nnc2ccc3ccccc3n12	5.5	0.5	-0.4	-0.5	.	7.8
C[C@H]1CN([C@@H](C)CO)C(=O)c2cc(C#CCN(C)C)cnc2O[C@H]1CN(C)C(=O)CN1CCOCC1	14.1	2.1	.	.	51.6	-6.4[16.7 µM]
COc1ccc(S(=O)(=O)/N=C2/NC(=O)/C(=C\c3cc(OC)c(OC)cc3[N+](=O)[O-])S2)cc1	-15.7	4.0	-1.3	-2.8	1.6	40.3*
O=C(NC1CCCC1)C(C1CC1)n1c(-c2ccccn2)nc2ccccc21 (stereo not given)	42.8*	5.8	.	.	.	-4.6
COc1ccc(C(C)=NNC(=O)c2cccc(S(=O)(=O)N3CCCC3)c2)cc1	-7.7	7.7	-0.6	-6.0	-3.3	12.8
CC(=O)C1(C)N(O)C(C)(C)C(c2ccco2)=[N+]1[O-] (stereo not given)	.	-9.3	1.1	3.4	-1.2	58.3*
CCSc1ccc(-c2cc(NC=O)c3ncc(-c4cccc(C(=O)NCCN(C)C)c4)n3c2)cc1	25.6	99.3*	.	.	3.9	4.7
Cc1ccc(C(=O)OCn2ncc(Cl)c(Cl)c2=O)cc1	.	.	0.8	-0.5	-3.3	i
CCCSc1cc(NCCOC(=O)CCC)c([N+](=O)[O-])c2nonc12	13.7	0.3	-0.2	-7.6	.	1.8
COC(=O)c1ccsc1NC(=O)CCS(=O)(=O)c1ccc(Cl)cc1	8.4	82.9*	1.8	-14.6	-4.1	5.2
COc1ccc(CCN(C)C(=O)CSc2ncnc3sccc23)cc1OC	77.9*	-4.1	1.0	-7.8	.	0.9
COC(=O)C[C@H]1CC[C@@H]2[C@H](COc3ccc(NC(=O)Nc4cccc(Cl)c4)cc3C(=O)N2C)O1	-22.6	-68.0	.	.	-0.2	22.1[16.7 µM]
CO[C@H]1CN(C)C(=O)c2cc(NC(=O)c3ccc(F)cc3)ccc2OC[C@H](C)N(C(=O)CN(C)C)C[C@@H]1C	0.4	-10.0	.	.	1.9	62.0*[16.7 µM]
CC(=O)c1ccc(-c2cnc3c(NC=O)cc(-c4ccc(N5CCN(C)CC5)cc4)cn23)cc1	.	-38.1	.	.	-0.7	-37.2
CCOC(=O)c1c(NC(=O)C2CCCN2S(=O)(=O)c2cccc3nsnc23)sc(C)c1C (stereo not given)	-4.4	-16.3	-2.0	-1.3	6.9	63.6*
CC(C)NC(=O)N1Cc2cc(C(=O)NCC(F)(F)F)nc(-c3cccc(-c4cc5ccccc5o4)c3)c2[C@H]1CCO	-27.8	85.5*	.	.	.	.
Cc1ccc(NC(=O)c2nc(S(=O)(=O)Cc3ccccc3)ncc2Cl)cc1	5.7	?	1.0	11.9	-1.1	0.6
O=C(C[C@@H]1CC[C@@H]2[C@H](COC[C@@H](O)CN2C(=O)c2ccc3c(c2)OCO3)O1)NCCN1CCCC1	22.5	-103.8	.	.	.	.
CCOc1cc(/C=N/NC(=O)CCCC(=O)NC2CCCCC2)ccc1O	.	9.8	0.1	-0.8	101.7*	6.2
COC(=O)C1=C(C)N(C)C(=NCc2ccc3c(c2)OCO3)NC1c1ccc(C(F)(F)F)cc1 (stereo not given)	-37.1	-46.5	.	.	.	57.2*
O=C(C[C@@H]1CC[C@@H]2NC[C@H](O)COC[C@H]2O1)NCCc1ccncc1	-3.5	-11.4	.	.	-1.7	10.5[16.7 µM]
C[C@H]1CN([C@@H](C)CO)C(=O)Cc2cc(NC(=O)Nc3ccc4c(c3)OCO4)ccc2O[C@@H]1CN(C)CC1CCCCC1	7.9	101.1*	.	.	-1.2	12.8[16.7 µM]
CCCNc1cc(C)oc(=O)c1C(=O)CCC	88.1*	.	0.8	-8.2	0.0	.
SMILES	INS-1E GSIS act	PAX8 inh HTS	CDK5 inh	dFosB act	Cneo AK release	HIV Env fusion
NC(=O)CC(NC(=O)Cc1ccc(Br)cc1)c1ccc(N2CCC(Br)CC2)c([N+](=O)[O-])c1 (stereo not given)	.	4.1	-0.1	8.7	-1.3	63.0*
CCOc1ccccc1-c1cc(C(=O)N/N=C/c2ccc(O)c(OC)c2)c2ccccc2n1	3.9	3.7	1.0	24.8*	.	14.4
CCOc1ccccc1CNc1ncnc2ccc(-c3c(C)noc3C)cc12	-76.3	2.2	-0.1	-3.8	-1.0	69.9*
Fc1ccc(NC(=S)NNc2ncc(C(F)(F)F)cc2Cl)c(F)c1	-38.9	85.4*	-2.5	-1.4	.	69.6*
O=C(O)CCSc1nnc(-c2ccc3c(c2)OCO3)o1	.	18.3	5.2	0.1	-0.2	69.1*
C[n+]1c2n(c3ccccc31)N=C(c1ccc(Br)cc1)CS2	.	.	0.1	-17.7	9.7	32.3
Cc1ccc(-c2cnc3c(c2)C(=O)N([C@@H](C)CO)C[C@H](C)[C@H](CN(C)C)O3)cc1	18.6	.	.	.	-9.3	-7.4[16.7 µM]
Cc1ccc(S(=O)(=O)Nc2ccc3c(c2)C(=O)N([C@H](C)CO)C[C@@H](C)[C@@H](CN(C)Cc2ccc4c(c2)OCO4)OCCCC[C@@H](C)O3)cc1	-32.4	97.0*	.	.	-1.4	13.5[16.7 µM]
C[C@H](CO)N1C[C@H](C)[C@@H](CN(C)S(=O)(=O)c2ccc(F)cc2)OCCCC[C@H](C)Oc2ccc(NC(=O)c3ccncc3)cc2C1=O	-6.5	.	.	.	0.9	-10.4[16.7 µM]
COc1ccc2c3c(n(C)c2c1)[C@@H](CO)N(C(=O)c1ccccc1)CC31CN(Cc2ccccc2OC)C1	10.7	.	.	.	.	.
COc1cc(OC)c2ccc(=O)oc2c1C(CCN1CCCC(C)C1)c1ccc(N(C)C)cc1 (stereo not given)	-1.9	12.3	0.7	-2.0	-1.4	-15.5
O=c1cc(-c2ccncc2)oc2c1ccc1ccccc12	46.9*	-28.2	1.7	-11.9	-1.0	-6.7
O=C(C[C@H]1CC[C@H]2[C@@H](COC[C@H](O)CN2C(=O)Nc2ccc(Cl)c(Cl)c2)O1)NCc1ccc(Cl)cc1	-19.4	69.7*	.	.	-7.8	.
Cc1ccccc1Cc1c(C)nc2nc(SCC(=O)NCc3ccco3)nn2c1C	.	.	-0.8	-2.6	-0.9	15.6
CCC(=O)N1C[C@@H](C)[C@@H](OC)CN(C)C(=O)c2cc(NS(=O)(=O)CC)ccc2OC[C@H]1C	-4.2	4.2	.	.	43.6	7.0[16.7 µM]
C[C@@H]1CN([C@@H](C)CO)C(=O)Cc2cc(NC(=O)Nc3ccccc3)ccc2O[C@H]1CN(C)Cc1ccc(Oc2ccccc2)cc1	1.9	82.4*	.	.	2.9	9.5[16.7 µM]
Cn1c(C=O)c(C#CC(C)(C)O)c2ccccc21	-16.8	74.3*	-1.4	-1.2	1.5	39.6
C[C@H](CO)N1C[C@H](C)[C@H](CN(C)C(=O)NC2CCCCC2)Oc2cc(C#Cc3ccc(F)cc3)ccc2S1(=O)=O	-4.5	90.9*	.	.	-6.0	42.7[16.7 µM]
CC(=O)N(C)C[C@H]1Oc2ncc(C#C[C@@H](C)O)cc2C(=O)N([C@H](C)CO)C[C@@H]1C	7.4	.	.	.	2.2	-8.3[16.7 µM]

Screening data deposited in PubChem by Broad Institute.
